Compound activity: PubChem, Columbia University Molecular Screening Center
Insulin prom act – TRM-6 insulin promoter activation | TRM-6 cells, insulin promoter eGFP reporter, imaging; plate-scaled: unstimulated 0, stimulated control 100 | activation, % at 2 µM | 130,000 compounds, 0.81% hits;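 active means activation at 2 µM above a set limit, confirmed on inspection of the cell images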;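 further: share of cells whose green reporter signal exceeds an intensity cutoff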
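System – human fetal islet-derived TRM-6 cells with tamoxifen-inducible insulin promoter–eGFP reporter · Amount – 1,000 cells per well · Schedule – overnight tamoxifen, then two-day compound incubation at 37 °C · Detection – high-content imaging of fixed cells with Hoechst nuclear stain · Read-out – percent cells above green-intensity threshold, converted to percent activation versus plate controls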
Of the large screens only hits and unclear results are named; the others gave an inactive call; [ ] = dose if it differs, or a comment. The sample as a whole holds a higher share of hits than the screen did.

CCc1ccc(OCc2nnc(NC(=O)c3cccs3)s2)cc1	none
N#CC1=C(N)c2ccccc2CC12CCCCC2	none
COc1ccc(NC(=O)CN(c2cccc(C(F)(F)F)c2)S(C)(=O)=O)cc1OC	none
Cc1nn(Cc2c(F)c(F)c(F)c(F)c2F)c(C)c1NC(=O)c1c([N+](=O)[O-])cnn1C	none
O=C(C1CC=CCC1)N1CCN(C(=O)C2CC=CCC2)CC1 (centres undefined)	none
Cc1sc(NC(=O)CN2CCOCC2)c(C(=O)c2ccccc2)c1C	Insulin prom act 75
CN(C)S(=O)(=O)c1ccc2oc(SCC(N)=O)nc2c1	none
O=[N+]([O-])c1cccc(/C=N/Nc2nc(N3CCCCC3)nc(N3CCCCC3)n2)c1	none
C=CCn1c(=O)n(C(=O)OCC)c2cc(Br)ccc21	none
Clc1ccc(OCc2nnc(SCc3nc4ccccc4[nH]3)n2Cc2ccco2)cc1	Insulin prom act 128.6
CCn1c(CNC(=O)c2cccs2)nnc1SCC(=O)Nc1ccc(Cl)cc1	Insulin prom act 650.0
CCN(CC)c1ccc(/C=C(/C#N)c2nc3ccc(C)cc3[nH]2)c(OC(C)C)c1	Insulin prom act 245
Cc1ccc2sc(C)[n+](CCC(C)S(=O)(=O)[O-])c2c1 (centres undefined)	none
Cc1sc(-n2c(C)cc(C=O)c2C)c(C(=O)O)c1C	none
CCOC(=O)C1CCN(S(=O)(=O)c2ccc(C)c(C)c2)CC1	Insulin prom act 206
COc1ccc(S(=O)(=O)N(C)CC(=O)N2CCCCC2)cc1Cl	none
CCC(=O)N(c1ccc(F)cc1)C1C=CS(=O)(=O)C1 (centres undefined)	none
O=C(NCc1ccccc1)c1ccco1	none
CCOC(=O)C(NC(=O)c1ccc(OC)cc1)(OCC1(CC)COC1)C(F)(F)F (centres undefined)	none
Cc1ccsc1/C=N\NC(=O)c1cc(C(C)(C)C)[nH]n1	none
COCc1nnc(N)s1	none
CC[N+]1=C(C)C(C)(C)c2cc(C)ccc21	Insulin prom act 488
CCCCC(=O)Nc1ccc(NC(=O)c2ccc(C)c([N+](=O)[O-])c2)cc1OC	none
CCOC(=O)c1ccc(NC(=S)Nc2ccccn2)cc1	none
CN(C)S(=O)(=O)c1cccc(C(=O)Nc2ccccc2)c1	none
Cc1ccc2cc(CN(Cc3ccco3)C(=S)NCC3CCCO3)c(=O)[nH]c2c1C (centres undefined)	none
Cc1ccc(S(=O)(=O)Nc2ccc(S(=O)(=O)NC(C)(C)C)cc2)cc1	none
CC(C)c1ccc(NC(=O)CSc2ncccc2C(=O)Oc2cccc([N+](=O)[O-])c2)cc1	none
Cc1cc(-c2ccccc2)n2nc(C)c(C#N)c2n1	none
Cc1ccccc1NC(=O)c1cccc(C(F)(F)F)c1	none
COc1ccc(NC(=O)OC(C)C)cc1	none
Cc1ccc(C)c(NC(=O)Cn2nc([N+](=O)[O-])c(Br)c2C)c1	none
CC(C)(C)c1ccc(Cn2nc(CC(=O)O)c3ccccc3c2=O)cc1	Insulin prom act 272
FC(F)(F)c1cnc(Sc2nnc(-c3cccs3)n2CC2CCCO2)c(Cl)c1 (centres undefined)	none
CCN1CCc2c(sc(NC(=O)Nc3ccc(Cl)c(Cl)c3)c2C(N)=O)C1	Insulin prom act 207.7
Cc1onc(-c2ccccc2)c1C(=O)N1CCCN(C(=O)c2c(-c3ccccc3)noc2C)CC1	none
CCOC(=O)c1cn2cccnc2n1	none
Cn1nnnc1SCC(=O)NCc1ccccc1	none
O=C(Nc1ccccc1C(=O)NCc1cccnc1)c1ccc(Cl)cc1Cl	none
CCOc1cc(CNCC2CCCN2CC)cc(Cl)c1OC (centres undefined)	Insulin prom act 345
COc1ccc(NCc2nnc(SCC(=O)Nc3cc(C(F)(F)F)ccc3Cl)o2)cc1	none
CCOc1ccccc1Nc1nnc(SC(C)C(=O)Nc2nc(-c3ccccc3)cs2)s1 (centres undefined)	none
COc1ccc(NC(=O)CSc2ccc3nnc(-c4cccnc4)n3n2)c(OC)c1	none
COc1nnc(-c2ccc(N3CCCCC3)c(N)c2)c2ccccc12	none
Cc1c(Cl)cccc1NC(=O)CSCC(N)=O	none
COc1ccc(CCNC(=O)Cn2cnc3scc(-c4ccccc4)c3c2=O)cc1OC	none
Cn1c(=O)c(NCCc2ccccc2)c2c3c(cccc31)C(=O)c1ccccc1-2	Insulin prom act 170[may fluoresce]
COCCN1C(=O)/C(=C/c2ccc(N3CCCC3)cc2C)SC1=S	Insulin prom act 456[fluoresces]
O=S(=O)(/N=C(/Nc1ccccn1)c1ccccc1)c1ccccc1	Insulin prom act 196
CC1(C)Cc2c(sc(NC(=S)NC(=O)c3ccccc3)c2C(=O)O)CO1	none
Cc1ccc2nc(C)cc(C(=O)OCC(=O)Nc3c(C)n(C)n(-c4ccccc4)c3=O)c2c1	none
CCC(CC)c1nnc(NC(=O)c2c(C)nn(Cc3ccccc3Cl)c2C)s1	none
Cc1cc(N)nc2nc(C(F)(F)F)nn12	Insulin prom act 800.0
COCCn1c(=S)[nH]c2cc(OC)c(OC)cc2c1=O	none
Cc1ccc(N=C(NO)c2nonc2N)cc1	none
COc1ccc(C)cc1NC(=O)CSc1nnc(COc2ccc(Cl)cc2)n1Cc1ccco1	Insulin prom act 141.7
COc1cccc(OC)c1C(=O)N1CCN(Cc2ccccc2C)CC1	none
COc1ccc(Nc2nc(NC(C)(C)C)nc(N3CCCC3)n2)c(OC)c1	none
CS(=O)(=O)N(CC(=O)NCC1CCCO1)c1ccc(F)c(Cl)c1 (centres undefined)	none
CCc1nnc(NC(=O)CSc2nnc(Cc3ccccc3)n2-c2ccccc2)s1	none
COCc1cc(C)nc(N2CCNCC2)c1C#N	none
O/N=C/c1cccnc1Sc1ccccc1	none
CC1CCN(S(=O)C23CC4CC(CC(C4)C2)C3)CC1 (centres undefined)	none
Cn1c(N)c(C(=O)COC(=O)C2(c3ccc(Cl)cc3)CCCC2)c(=O)n(C)c1=O	none
CCC1CCC(C(=O)NC(CCSC)C(=O)NCCN(CC(C)C)CC(C)C)CC1 (centres undefined)	none
O=C1c2ccccc2C(=O)c2c1cccc2N1CCCC1	none
C=CCn1c(SCc2nc3sc4c(c3c(=O)[nH]2)CCCC4)nc2ccccc2c1=O	none
Clc1ccccc1-c1ccc(/C=N/Nc2nncc(-c3ccccc3)n2)o1	none
COC(=O)C(CCSC)NC(=O)c1cc2c(n(-c3ccccc3)c1=O)CC(C)(C)CC2=O (centres undefined)	none
Cc1[nH]c2ccccc2c1C(=O)COc1ccccc1F	none
Clc1ccc(OCc2nnc(-c3ccccc3Br)o2)c(Cl)c1	Insulin prom act 120.0
Cc1cc(C)c(NC(=O)C2CCCN2C(=O)NC2CCCCC2)c(C)c1 (centres undefined)	none
CC(=O)Nc1ccc(-c2csc(NCc3ccco3)n2)cc1	none
CC(C)c1ccc(C(=O)NCCCN(C)C)cc1	none
CCOC(=O)C(NC(=O)Nc1ncccn1)(Oc1ccccc1)C(F)(F)F (centres undefined)	Insulin prom act 190
CC(=O)c1cccc(NC(=O)C(CC(C)C)NC(=O)C2CCCCC2)c1 (centres undefined)	none
O=[N+]([O-])c1ccc(-n2cccc2/C=N/Nc2nc(N3CCCCC3)nc(N3CCCCC3)n2)cc1	none
Cc1cccc(N2C(=O)C3CCC(c4ccccc4)CC3C2=O)c1 (centres undefined)	none
O=C(NCCN1CCOCC1)C1CCC(CNS(=O)(=O)c2ccc(Cl)cc2)CC1 (centres undefined)	none
